In the library only some 2.6% were active in any assay of this set; here they are far more common.
XiGFP reactiv = activators of inactive X chromosome reactivation, primary screen, imaging, XiGFP fibroblasts, GFP high-content imaging, set 2 | XiGFP mouse fibroblasts, % GFP-positive cells imaging, 3 d; cells co-treated with 5-aza-dC sensitizer; scaled so ellipticine positive control = 100% | activation, % at 7.58 µM | hit rate 0.055% among 360,000;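 active = mean normalized replicate activation at least 10% and every replicate at or above 10%; inconclusive = only one of the two criteria met; inactive = mean below 10% and not all replicates reach 10%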
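material = 68-5-11 XiGFP fibroblast line | medium = DMEM plus 5-aza-dC sensitizer | schedule = 3 days compound exposure | benchmarks = positive control ellipticine, 6 µM final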
Vif inh = HIV Vif self-association inhibitors, primary screen, imaging, HEK293T, single point. HEK293T cells, Vif self-association by quenched fluorescence, 24 h. AID 602346, 2012. hit rate 0.35% among 340,000. inhibition, % at 7.49 µM; in the data active = inhibition above about 50%, passing the limit was not always enough; inconclusive = no clear call, values can overlap the other calls; inactive = below about 31%
Wnt act = Wnt/beta-catenin pathway activators, primary screen, cell-based, plate reader, single point | Wnt/beta-catenin reporter cell assay, activator | activation, % at 9.35 µM | AID 743398, 2014 | hit rate 1.2% among 300,000; in the data active = activation above about 30%, passing the limit was not always enough; inconclusive = no clear call, values can overlap the other calls
MITF act = activators of MITF-driven TRPM1 promoter reporter, primary screen, cell-based, SK-MEL-5, luciferase, single point | SK-MEL-5 TRPM1-promoter luciferase, 24 h; % of positive control, neutral wells = 0 | activation, % at 12.5 µM | hit rate 0.75% among 300,000 | AID 588334, 2011;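 active = mean activation of at least 80% with every replicate also reaching 80%; inconclusive = mean reaches 80% but some replicate falls short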
esBAF inh = Bmi1 luciferase reporter increase in mESCs, primary screen, esBAF inhibitor project, mouse ES cells, Bmi1 luciferase knock-in, single point; 24 h; 100% = twice the neutral-well signal; reporter increase, % at 12.5 µM; hit rate 2% among 350,000; AID 602393, 2012; in the data active = activation above about 40%; inconclusive = no clear call, values can overlap the other calls;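 note: a rise in the Bmi1 reporter signal indicates esBAF inhibition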
Hits are given with their value; 0 = inactive; ? = inconclusive; - = not tested or not shown; ! = not active in a repeat.

SMILES | XiGFP reactiv | Vif inh | Wnt act | MITF act | esBAF inh
Cc1[nH]n(-c2cccc(Cl)c2)c(=O)c1C=NCC(C)C | 0 | 0 | 0 | 111 | -
COc1ccc(-c2noc(-c3ccco3)n2)cc1OC | - | 0 | 50 | ? | -
Fc1ccccc1NC(=S)NCCc1ccc(Cl)cc1 | 0 | 0 | 0 | ? | 59
COc1ccc(/C=N/Nc2snc(SC)c2C#N)cc1OC | - | 0 | - | ? | 52.5
Cc1ccc(SCc2nc(N)nc(Nc3ccccc3C)n2)cc1C | 0 | 0 | 0 | 0 | -
COc1ccc(-c2c(C)nn(-c3ccccc3)c2N)cc1 | - | 0 | 0 | 102.8 | 63.5
C[C@@H]1CN([C@@H](C)CO)C(=O)c2cc(C3=CCCCC3)cnc2O[C@H]1CN(C)Cc1cccnc1 | 0 | - | - | - | 0
Cc1c(Cl)cccc1NC(=S)NCCc1ccc(Cl)cc1 | 0 | 0 | 0 | - | 0
O=C(NC(=S)NCCc1ccccc1)c1ccccc1 | - | 0 | 0 | 0 | 67
CC1(C)CC(=O)C(N=Nc2ccc(-c3ccccc3)cc2)=C(O)C1 | 0 | 0 | 0 | 96.0 | -
CC(C)(C)c1ccc(C(=O)Nc2ccc(Cl)cc2)cc1 | 0 | 0 | 0 | 99 | -
O=C(C[C@@H]1C=C[C@H](NC(=O)C2CCOCC2)[C@@H](CO)O1)Nc1ccccc1 | 0 | - | - | - | -
COc1ccc(-n2nc(C(=O)NCC(=O)N3CCN(c4ccccc4F)CC3)c3ccccc3c2=O)cc1OC | 0 | 0 | 0 | 0 | 0
O=C(O)C[C@@H]1C[C@H]2c3cc(NS(=O)(=O)c4ccccc4)ccc3O[C@H]2[C@H](CO)O1 | 0 | - | - | - | 0
CCCNC(=O)N(C)C[C@H]1Oc2cc(C3=CCCC3)ccc2S(=O)(=O)N([C@@H](C)CO)C[C@@H]1C | 0 | - | - | - | 0
Cc1ccc(-c2cc(C(=O)NCc3ccco3)no2)cc1 | - | 0 | 0 | 98 | 0
O=C(COC(=O)c1ccccc1)c1ccc(Br)cc1 | - | 0 | 0 | 0 | 61
COc1ccc(CCC(=O)Nc2ccc(-c3noc(-c4ccc(OC)c(OC)c4)n3)cc2)cc1 | - | 0 | - | 0 | 43
O=C(Nc1cccc(NC(=O)c2ccc(-c3ccc(Br)cc3)o2)c1)c1ccccc1 | - | 0 | - | 0 | -
O=C(Nc1ccc2c(c1)OCO2)Nc1ccc2c(c1)OCO2 | 0 | 0 | 0 | 0 | -
Cc1[nH]n(-c2ccccc2)c(=O)c1N=Nc1ccc2c(c1)OCCO2 | 0 | 0 | 35.2 | 0 | -
Cc1cccc(C)c1OCc1cc(C(=O)N2CCN(c3ccc(F)cc3)CC2)no1 | 0 | 0 | 0 | 0 | 44.8
COc1ccc2c3c([nH]c2c1)[C@H](CO)N(C(=O)CN1CCOCC1)CC31CN(C(=O)NC(C)C)C1 | 0 | - | - | - | -
O=C(NC(=S)Nc1cccc(O)c1)C1CCCCC1 | 0 | 0 | 0 | 0 | 42
Cc1ccnc(Nc2nc(-c3ccc(O)cc3)cs2)c1 | 0 | 0 | 0 | 0 | 50
SMILES | XiGFP reactiv | Vif inh | Wnt act | MITF act | esBAF inh
O=c1cc(-c2ccccc2Cl)oc2c(Br)ccc(O)c12 | 0 | - | 0 | 0 | 83
COc1ccc(C(CC(=O)Nc2nccs2)C(C)C)cc1 (stereo not drawn) | 0 | 0 | 0 | 0 | 0
CC1CCN(CCCNC(=O)c2ccc3c(=O)n(CCc4ccccc4)c(=O)[nH]c3c2)CC1 | - | 52 | 0 | - | 0
CO[C@@H]1CN(C)C(=O)c2ccc(NS(=O)(=O)c3ccc(C)cc3)cc2OC[C@H](C)NC[C@@H]1C | 0 | - | - | - | 0
COc1cccc(C(=O)Nc2ccc3c(c2)C(=O)N(C)[C@@H]2CC[C@H](CC(=O)NCCCN4CCOCC4)O[C@@H]2CO3)c1 | 0 | - | - | - | 0
C[C@@H]1CN([C@@H](C)CO)C(=O)c2cc(NC(=O)NC3CCCCC3)ccc2O[C@H]1CN(C)C(=O)Nc1ccc2c(c1)OCO2 | 0 | - | - | - | 0
CN(Cc1ccccc1)S(=O)(=O)c1ccc(Cl)c(C(=O)NCCCN2CCOCC2)c1 | 0 | 0 | 57 | 0 | 0
CC(=O)Nc1ccc(-c2cc(N)n(-c3ccccc3)n2)cc1 | 0 | 0 | 44 | 0 | -
O=c1[nH]c(-c2ccccc2)nnc1-c1ccccc1 | 0 | 0 | 32.5 | 0 | 0
COc1cc2ccccc2cc1C(=O)Nc1cc(C)ccn1 | 0 | 0 | 0 | 0 | 55
CCOC(=O)c1c(SCC(=O)Nc2nccs2)nc(C)c(C)c1C | 0 | 0 | 0 | 0 | 50.1
CN(C)CC(=O)Nc1ccc2c(c1)[C@H]1C[C@@H](CC(=O)N(C)C)O[C@H](CO)[C@H]1O2 | 0 | - | - | - | 0
O=c1c2c3c(sc2nc2n1CCCC2)CCCC3 | - | 0 | - | 0 | 47.5
O=C(c1ccccc1F)N1CC(=O)N2[C@H](CO)[C@@H](c3ccc(-c4ccc(F)cc4)cc3)[C@@H]2C1 | 0 | - | - | - | -
COc1cccc(NC(=O)Nc2cc(C)ccc2F)c1 | - | 0 | - | - | 61
COc1ccc2c3c(n(C)c2c1)[C@H](CO)N(CC1CC1)CC31CN(C(=O)c2ccccc2)C1 | 0 | - | - | - | -
O=C(Nc1cccnc1Cl)c1noc2c1CCc1ccccc1-2 | 0 | 0 | 36.8 | 0 | -
CO[C@@H]1CN(C)C(=O)c2cc(NC(=O)C3CCCCC3)ccc2OC[C@H](C)N(Cc2nccs2)C[C@H]1C | 0 | - | - | - | 0
CCOc1cccc(C(=O)Nc2cccc(-c3nnc(-c4ccccc4)o3)c2)c1 | - | 0 | 0 | 0 | 42.8
COc1ccc2c3c([nH]c2c1)[C@@H](CO)N(Cc1ccncc1)CC31CCN(Cc2ccc(-c3ccccn3)cc2)CC1 | 0 | - | - | - | -
Fc1ccccc1-c1nc(-c2ccc(Cl)cc2)no1 | - | 0 | - | 0 | 49
Cc1cccc(Nc2nc(N)nc(CCl)n2)c1 | 0 | 142 | 0 | - | -
O=C(Oc1coc(CSc2ncccn2)cc1=O)c1ccc(Br)o1 | 0 | 0 | 0 | 0 | -
COc1ccc2c3c(n(C)c2c1)[C@@H](CO)N(C(=O)C1CC1)CC31CN(C)C1 | 0 | - | - | - | -
C[C@@H]1CN([C@@H](C)CO)C(=O)c2cc(-c3ccc(F)cc3)cnc2O[C@H]1CN(C)C(=O)CN(C)C | 0 | - | - | - | 0
SMILES | XiGFP reactiv | Vif inh | Wnt act | MITF act | esBAF inh
CN(C)C(=O)C[C@H]1C=C[C@H](NC(=O)c2ccc(F)cc2)[C@H](CO)O1 | 0 | - | - | - | 0
CC(C)(C)Nc1nc2cc([N+](=O)[O-])ccc2o1 | 0 | 0 | 0 | 0 | 0
CN(c1cccc(NC(=O)Nc2cccc(Cl)c2)c1)S(C)(=O)=O | - | 0 | 0 | - | 54
CN(C)C(=O)C[C@H]1CC[C@@H]2[C@H](COC[C@@H](O)CN2Cc2nccs2)O1 | 0 | - | - | - | 0
O=C(CCCc1ccccc1)c1ccccc1 | - | 0 | 31 | 92 | 0
C[C@@H]1CN([C@H](C)CO)C(=O)c2cc(NS(=O)(=O)c3ccc(F)cc3)ccc2O[C@@H](C)CCCCO[C@H]1CN(C)C(=O)C1CCCCC1 | 0 | - | - | - | 0
CC1(C)C2CC[C@]3(C)C(CC=C4[C@@H]5C[C@@](C)(CO)[C@@H](O)C[C@]5(C(=O)O)CC[C@]43C)[C@@]2(C)CC[C@@H]1O (stereo partly drawn) | - | 67.3 | - | - | 0
